From ChEMBL document CHEMBL5260808, “Design of Phthalazinone Amide Histamine H1 Receptor Antagonists for Use in Rhinitis” (ACS Med Chem Lett, 2017)
pIC50, pKi: −log10 of the molar value. Active and inactive are the calls of the source. The rule behind the calls is not given here.

Columns and labels:
[1] = target: T1, Histamine H1 receptor (Homo sapiens, UniProt P35367); experiment: Antagonist potency at human H1 receptor; conditions: read-out: pA2 (converted)
[2] = target: T1, Histamine H1 receptor; experiment: Antagonist activity against recombinant human H1 receptor expressed in CHO cells incubated for 30 mins by FLIPR analysis; type: cell-based
[3] = target: T2, Alpha-1B adrenergic receptor (Homo sapiens, UniProt P35368); experiment: Antagonist activity against recombinant human adrenergic alpha1B receptor expressed in CHO cells incubated for 30 mins by FLIPR analysis; type: cell-based
T2 sequence (P35368 whole entry): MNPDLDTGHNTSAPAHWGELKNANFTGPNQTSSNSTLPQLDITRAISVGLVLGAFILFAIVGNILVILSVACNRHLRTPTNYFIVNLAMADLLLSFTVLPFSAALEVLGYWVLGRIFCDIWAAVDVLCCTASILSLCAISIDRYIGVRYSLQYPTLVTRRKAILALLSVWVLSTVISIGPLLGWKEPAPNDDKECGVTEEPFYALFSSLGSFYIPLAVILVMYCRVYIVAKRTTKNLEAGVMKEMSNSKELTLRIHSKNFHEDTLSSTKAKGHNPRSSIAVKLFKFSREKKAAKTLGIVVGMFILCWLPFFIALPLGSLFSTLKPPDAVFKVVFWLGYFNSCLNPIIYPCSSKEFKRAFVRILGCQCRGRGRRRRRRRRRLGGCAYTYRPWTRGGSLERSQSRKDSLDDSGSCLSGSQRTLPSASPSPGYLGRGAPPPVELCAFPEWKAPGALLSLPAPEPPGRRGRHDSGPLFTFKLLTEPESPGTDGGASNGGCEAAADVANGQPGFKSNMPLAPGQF

[4] = target: Voltage-gated inwardly rectifying potassium channel KCNH2 (Homo sapiens, UniProt Q12809); experiment: Displacement of [3H]dofetilide from human ERG expressed in CHO-K1 cell membrane measured after 45 mins by topcount scintillation counting method; type: toxicity, cell membranes
Chain of Voltage-gated inwardly rectifying potassium channel KCNH2 (Q12809 whole entry): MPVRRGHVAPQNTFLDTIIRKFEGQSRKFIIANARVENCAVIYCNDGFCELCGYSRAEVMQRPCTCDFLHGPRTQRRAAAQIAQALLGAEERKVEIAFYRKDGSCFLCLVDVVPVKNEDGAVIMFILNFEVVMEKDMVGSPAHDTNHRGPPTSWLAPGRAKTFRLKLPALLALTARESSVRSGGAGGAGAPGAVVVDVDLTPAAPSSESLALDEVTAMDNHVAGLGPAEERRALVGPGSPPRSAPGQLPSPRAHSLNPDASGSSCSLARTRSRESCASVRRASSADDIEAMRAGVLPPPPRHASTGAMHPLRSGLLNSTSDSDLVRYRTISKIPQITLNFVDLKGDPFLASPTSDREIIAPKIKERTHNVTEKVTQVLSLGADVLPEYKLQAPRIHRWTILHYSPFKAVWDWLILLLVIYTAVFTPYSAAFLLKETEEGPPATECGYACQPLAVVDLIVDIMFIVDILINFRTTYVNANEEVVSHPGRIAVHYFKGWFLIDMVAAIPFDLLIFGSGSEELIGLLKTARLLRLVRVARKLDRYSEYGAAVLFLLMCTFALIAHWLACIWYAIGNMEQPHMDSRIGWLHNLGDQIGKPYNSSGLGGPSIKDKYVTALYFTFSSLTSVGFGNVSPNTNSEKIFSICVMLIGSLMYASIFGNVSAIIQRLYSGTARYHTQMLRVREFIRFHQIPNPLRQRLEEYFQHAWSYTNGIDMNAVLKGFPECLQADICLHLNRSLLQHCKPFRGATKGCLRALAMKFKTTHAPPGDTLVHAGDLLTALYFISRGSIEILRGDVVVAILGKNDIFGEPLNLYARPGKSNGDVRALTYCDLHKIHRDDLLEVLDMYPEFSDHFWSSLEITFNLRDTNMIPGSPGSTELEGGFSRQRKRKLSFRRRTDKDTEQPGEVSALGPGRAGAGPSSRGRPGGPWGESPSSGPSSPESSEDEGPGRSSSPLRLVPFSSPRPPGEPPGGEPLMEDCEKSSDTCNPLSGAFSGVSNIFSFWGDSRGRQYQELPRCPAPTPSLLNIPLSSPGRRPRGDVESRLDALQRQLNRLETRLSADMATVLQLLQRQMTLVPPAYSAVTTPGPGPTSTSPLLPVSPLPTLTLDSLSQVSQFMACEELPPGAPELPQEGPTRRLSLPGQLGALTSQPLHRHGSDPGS

[5] = Distribution coefficient, log D of compound in n-octanol and phosphate buffered saline at pH 7.4 by HPLC analysis; type: physicochemical
[6] = target: T3, Alpha-1A adrenergic receptor (Homo sapiens, UniProt P35348); experiment: Antagonist activity against recombinant human adrenergic alpha1A receptor expressed in Rat1 cells incubated for 30 mins by FLIPR analysis; type: cell-based
T3 sequence (P35348 whole entry): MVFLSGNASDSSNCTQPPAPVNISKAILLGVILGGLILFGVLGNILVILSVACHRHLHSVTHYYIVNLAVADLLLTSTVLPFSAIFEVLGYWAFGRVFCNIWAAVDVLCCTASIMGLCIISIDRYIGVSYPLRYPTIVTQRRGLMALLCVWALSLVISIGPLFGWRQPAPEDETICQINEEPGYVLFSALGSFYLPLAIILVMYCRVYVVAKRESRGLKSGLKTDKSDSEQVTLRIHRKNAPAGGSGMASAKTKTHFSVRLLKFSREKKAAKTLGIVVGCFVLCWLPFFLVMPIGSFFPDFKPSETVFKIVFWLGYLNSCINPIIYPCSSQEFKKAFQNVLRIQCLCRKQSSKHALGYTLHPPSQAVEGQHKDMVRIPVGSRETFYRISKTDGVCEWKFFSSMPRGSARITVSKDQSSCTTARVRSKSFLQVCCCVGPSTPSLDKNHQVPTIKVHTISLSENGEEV
Method in brief: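 Human α1A or α1B adrenoceptor in fibroblast cells. Plate-based calcium imaging.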

[7] = Drug absorption into hepatic portal vein of CD Sprague-Dawley rat at 3 mg/kg, po; type: ADME, organism-based; conditions: read-out: Drug absorption
Method in brief: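 Male CD Sprague–Dawley rats dosed orally at 3 mg/kg. Absorption measured into the hepatic portal vein.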

[8] = Elimination in sc dosed dog urine; type: ADME, organism-based, Canis lupus familiaris; conditions: read-out: Drug excretion
Method in brief: (§1)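 Beagle dogs dosed iv at 1 mg/kg, or subcutaneously in one dog. Parent compound measured in urine.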

[9] = Elimination in iv dosed dog urine; type: ADME, organism-based, Canis lupus familiaris; conditions: read-out: Drug excretion; method in brief: as §1
[10] = Drug metabolism in monkey intestinal microsomes assessed as rate of metabolism; type: ADME, Macaca mulatta, Intestine; conditions: rhesus monkey
Method in brief: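 Intestinal microsomes from monkey; in vitro rate of metabolism given in mL/min/g.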

[11] = Drug metabolism in human liver microsomes assessed as rate of metabolism; type: ADME
[12] = Oral bioavailability in CD Sprague-Dawley rat at 300 mg/kg; type: ADME, organism-based; conditions: in vivo
Method in brief: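 Male CD Sprague–Dawley rats dosed orally at 300 mg/kg. Vehicle was H2O–PEG200–DMSO (50:45:5). Oral bioavailability determined from blood concentrations.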

[13] = Drug metabolism in rat liver microsomes assessed as rate of metabolism; type: ADME
[14] = test system: Cavia porcellus; experiment: Antihistamine activity against conscious unrestrained ovalbumin and aluminum hydroxide sensitized guinea pigs assessed as inhibition of histamine-induced nasal congestion by measuring time duration of action at 1 mg/ml, intranasal measured after 1 to 24 hrs; type: functional; conditions: time 1-24 hrs
Method in brief: (§2)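 Guinea pigs dosed intranasally with a 1 mg/mL solution (25 μL/nostril). Bilateral histamine challenge (15 or 10 mM, 25 μL/nostril, light isoflurane anesthesia) given 1 and 24 h after dosing. […] Comparison with vehicle-pretreated/histamine-challenged controls; mean ± SEM, n = 16–27 per group; p < 0.05.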

[15] = Drug metabolism in human hepatocytes assessed as metabolite formation at 10 uM measured after 3 hrs by LC-MS/MS analysis; type: ADME, cell-based, Hepatocyte
Method in brief: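 Cryopreserved human hepatocytes incubated with compound (10 μM initial) for 3 h. Metabolites detected and profiled by LC–MS/MS.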

[16] = Drug metabolism in dog liver microsomes assessed as rate of metabolism; type: ADME, Canis lupus familiaris
[17] = Drug metabolism in mouse liver microsomes assessed as rate of metabolism; type: ADME
[18] = Bioavailability in human; type: ADME, organism-based; conditions: in vivo
[19] = Volume of distribution at steady state in CD Sprague-Dawley rat at 3 mg/kg, po and 1 mg/kg, iv; type: ADME, organism-based; conditions: in vivo
Method in brief: (§3)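 Male CD Sprague–Dawley rats and Beagle dogs. Solution in H2O–PEG200–DMSO (50:45:5), given iv at 1 mg/kg, and po at 3 mg/kg (rat) or 2 mg/kg (dog). Vss and elimination half-life derived after iv dosing.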

[20] = Drug uptake in rat brain at 1 mg/kg, iv bolus dose; type: ADME, organism-based; conditions: in vivo
Method in brief: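 Rats given a 1 mg/kg intravenous bolus. Brain and blood sampled at 5 min; brain–blood ratio and brain concentration determined, n = 3.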

[21] = Ratio of drug level in rat brain to blood at 1 mg/kg, iv bolus dose measured after 5 mins
[22] = Elimination half life in Beagle dog at 2 mg/kg, po and 1 mg/kg, iv; type: ADME, organism-based, Canis lupus familiaris; conditions: in vivo, read-out: beta t1/2 (converted); method in brief: as §3
[23] = Volume of distribution at steady state in Beagle dog at 2 mg/kg, po and 1 mg/kg, iv; type: ADME, organism-based, Canis lupus familiaris; conditions: in vivo; method in brief: as §3
[24] = Elimination half life in CD Sprague-Dawley rat at 3 mg/kg, po and 1 mg/kg, iv; type: ADME, organism-based; conditions: in vivo, read-out: beta t1/2 (converted); method in brief: as §3
[25] = target: D(1A) dopamine receptor (Homo sapiens) (UniProt P21728); experiment: Inhibition of human dopamine D1 receptor at 1 uM relative to control
Chain of D(1A) dopamine receptor (Homo sapiens) (P21728 whole entry): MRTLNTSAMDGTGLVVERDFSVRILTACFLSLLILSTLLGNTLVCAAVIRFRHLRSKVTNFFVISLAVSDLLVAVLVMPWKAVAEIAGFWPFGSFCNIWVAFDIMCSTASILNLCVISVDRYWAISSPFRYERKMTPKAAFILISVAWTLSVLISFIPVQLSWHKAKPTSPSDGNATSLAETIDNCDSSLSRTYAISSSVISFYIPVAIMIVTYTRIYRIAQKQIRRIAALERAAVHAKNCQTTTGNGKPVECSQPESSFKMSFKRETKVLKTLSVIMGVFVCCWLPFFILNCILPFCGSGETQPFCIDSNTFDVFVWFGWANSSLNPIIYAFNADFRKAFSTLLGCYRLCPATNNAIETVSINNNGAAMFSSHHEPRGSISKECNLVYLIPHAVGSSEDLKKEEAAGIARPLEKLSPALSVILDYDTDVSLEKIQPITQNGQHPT

[26] = target: 5-hydroxytryptamine receptor 6 (Homo sapiens) (UniProt P50406); experiment: Inhibition of human 5-HT6 receptor at 1 uM relative to control
Chain of 5-hydroxytryptamine receptor 6 (Homo sapiens) (P50406 whole entry): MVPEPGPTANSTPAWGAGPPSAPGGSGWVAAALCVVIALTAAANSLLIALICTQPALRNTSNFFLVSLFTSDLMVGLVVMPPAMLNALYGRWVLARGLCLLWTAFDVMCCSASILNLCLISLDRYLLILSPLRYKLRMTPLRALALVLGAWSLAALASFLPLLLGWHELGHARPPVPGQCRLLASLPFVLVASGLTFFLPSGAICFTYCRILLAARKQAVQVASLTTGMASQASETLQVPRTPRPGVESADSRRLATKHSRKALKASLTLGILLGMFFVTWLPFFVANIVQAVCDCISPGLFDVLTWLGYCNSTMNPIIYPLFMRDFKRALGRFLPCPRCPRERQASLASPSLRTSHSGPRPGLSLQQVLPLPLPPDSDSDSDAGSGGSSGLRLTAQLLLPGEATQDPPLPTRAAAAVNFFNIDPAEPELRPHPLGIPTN

[27] = target: 5-hydroxytryptamine receptor 7 (Homo sapiens) (UniProt P34969); experiment: Inhibition of human 5-HT7 receptor at 1 uM relative to control
Chain of 5-hydroxytryptamine receptor 7 (Homo sapiens) (P34969 whole entry): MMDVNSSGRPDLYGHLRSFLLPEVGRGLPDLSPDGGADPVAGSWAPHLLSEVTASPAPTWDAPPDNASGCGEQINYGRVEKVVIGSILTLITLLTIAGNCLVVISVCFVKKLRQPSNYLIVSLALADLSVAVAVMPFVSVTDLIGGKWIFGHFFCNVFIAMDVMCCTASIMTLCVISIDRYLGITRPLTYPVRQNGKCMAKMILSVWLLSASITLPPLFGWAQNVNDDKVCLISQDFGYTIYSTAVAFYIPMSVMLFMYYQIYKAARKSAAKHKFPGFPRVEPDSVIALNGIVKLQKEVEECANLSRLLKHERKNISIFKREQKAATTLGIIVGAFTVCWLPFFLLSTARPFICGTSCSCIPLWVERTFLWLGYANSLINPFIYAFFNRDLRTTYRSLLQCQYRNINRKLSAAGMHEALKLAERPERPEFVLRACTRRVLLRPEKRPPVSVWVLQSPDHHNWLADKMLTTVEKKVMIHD

[28] = test system: Cavia porcellus; experiment: Antihistamine activity against conscious unrestrained ovalbumin and aluminum hydroxide sensitized guinea pigs assessed as inhibition of histamine-induced nasal congestion at 1 mg/ml, intranasal measured after 1 to 24 hrs relative to control; type: functional, organism-based; conditions: time 1-24 hrs; method in brief: as §2
[29] = target: D(2) dopamine receptor (Homo sapiens) (UniProt P14416); experiment: Inhibition of human dopamine D2S receptor at 1 uM relative to control
Chain of D(2) dopamine receptor (Homo sapiens) (P14416 whole entry): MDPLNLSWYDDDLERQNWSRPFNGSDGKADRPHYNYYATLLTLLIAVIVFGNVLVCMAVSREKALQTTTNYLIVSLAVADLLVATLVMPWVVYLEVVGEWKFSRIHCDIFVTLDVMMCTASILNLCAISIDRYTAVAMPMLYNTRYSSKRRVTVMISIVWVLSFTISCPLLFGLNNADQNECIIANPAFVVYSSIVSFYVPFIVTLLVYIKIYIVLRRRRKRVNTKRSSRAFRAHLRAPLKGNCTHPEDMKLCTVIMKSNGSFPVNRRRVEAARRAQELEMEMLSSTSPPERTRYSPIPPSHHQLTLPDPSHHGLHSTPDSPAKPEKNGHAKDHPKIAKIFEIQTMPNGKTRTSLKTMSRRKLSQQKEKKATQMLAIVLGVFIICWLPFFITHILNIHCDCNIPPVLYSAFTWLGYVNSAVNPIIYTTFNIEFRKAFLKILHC

[30] = target: 5-hydroxytryptamine receptor 2A (Homo sapiens) (UniProt P28223); experiment: Inhibition of human 5-HT2A receptor at 1 uM relative to control
Chain of 5-hydroxytryptamine receptor 2A (Homo sapiens) (P28223 whole entry): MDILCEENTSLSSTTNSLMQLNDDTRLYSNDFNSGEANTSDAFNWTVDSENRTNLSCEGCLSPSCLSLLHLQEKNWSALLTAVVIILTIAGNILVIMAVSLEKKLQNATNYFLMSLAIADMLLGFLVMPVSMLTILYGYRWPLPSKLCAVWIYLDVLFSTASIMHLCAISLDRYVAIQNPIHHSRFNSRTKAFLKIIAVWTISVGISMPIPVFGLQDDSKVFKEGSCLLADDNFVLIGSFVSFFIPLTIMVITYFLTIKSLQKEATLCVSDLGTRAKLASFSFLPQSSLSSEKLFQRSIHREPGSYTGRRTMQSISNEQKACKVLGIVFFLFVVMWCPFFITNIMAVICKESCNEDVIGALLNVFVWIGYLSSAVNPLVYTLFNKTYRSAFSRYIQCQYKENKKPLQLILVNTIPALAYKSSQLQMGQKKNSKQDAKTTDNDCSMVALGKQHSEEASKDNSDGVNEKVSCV

T1 sequence (P35367 whole entry): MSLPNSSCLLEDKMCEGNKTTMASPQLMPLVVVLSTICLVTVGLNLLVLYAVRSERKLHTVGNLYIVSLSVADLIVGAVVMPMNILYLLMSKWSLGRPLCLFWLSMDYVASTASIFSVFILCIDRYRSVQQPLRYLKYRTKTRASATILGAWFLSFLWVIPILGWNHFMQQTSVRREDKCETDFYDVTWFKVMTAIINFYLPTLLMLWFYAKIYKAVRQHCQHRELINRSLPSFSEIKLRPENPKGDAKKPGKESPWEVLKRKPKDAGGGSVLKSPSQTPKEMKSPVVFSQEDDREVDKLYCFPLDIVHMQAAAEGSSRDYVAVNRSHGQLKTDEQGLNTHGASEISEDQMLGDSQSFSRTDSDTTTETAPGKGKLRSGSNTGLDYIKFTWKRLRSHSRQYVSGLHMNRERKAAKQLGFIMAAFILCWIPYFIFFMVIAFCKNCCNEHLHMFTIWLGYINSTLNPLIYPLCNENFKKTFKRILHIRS

Row | SMILES | Kb [1] [nM] | pKi [2] | pKi [3] | logD [5] | pKi [6] | pIC50 [4] | other results
1 | COCCCC(=O)N(C)CCN1CCC[C@@H]1Cn1nc(Cc2ccc(Cl)cc2)c2ccccc2c1=O | 0.1 | 8.50 | 6.90 | 3.5 | 7.50 | 6.40 | 
2 | COCC(=O)NCCN1CCC[C@@H]1Cn1nc(Cc2ccc(Cl)cc2)c2ccccc2c1=O | 0.2 | 8.90 | 7.50 | 3.1 | 7.30 | 6.70 | 
3 | COCCCC(=O)NCCN1CCC[C@@H]1Cn1nc(Cc2ccc(Cl)cc2)c2ccccc2c1=O.Cl |  |  |  |  |  |  | Fa [7]: 3%; dose excreted [8]: < 3%; dose excreted [9]: < 3%; CLint scaled [10]: > 50 mL/min/g; Drug metabolism [11]: 25 mL/min/g; bioavailability [12]: < 3%; Drug metabolism [13]: 50 mL/min/g; Time [14]: <48 h; Drug metabolism [15]: Metabolite_Detected; Drug metabolism [16]: 12 mL/min/g; Drug metabolism [17]: 50 mL/min/g
4 | CCCC(=O)NCCN1CCC[C@@H]1Cn1nc(Cc2ccc(Cl)cc2)c2ccccc2c1=O | 0.631 | 9.10 | 7.10 | 3.7 | 7.50 | 7.20 | 
5 | COCCC(=O)NCCN1CCC[C@@H]1Cn1nc(Cc2ccc(Cl)cc2)c2ccccc2c1=O | 0.501 | 9.10 | 7.20 | 3.2 | 8.10 | 6.40 | 
6 | COCCCC(=O)NCCN1CCC[C@@H]1Cn1nc(Cc2ccc(Cl)cc2)c2ccccc2c1=O.O=C(O)C(F)(F)F |  |  |  | 3.5 |  |  | Vdss [19]: 0.7 L/kg; Drug uptake [20]: 121 ng/g; Kp at 5 min [21]: 0.18; Time [14]: <48 h; half-life [22]: 30 min; Vdss [23]: 1.1 L/kg; half-life [24]: 12 min
7 | CCCNC(=O)CCCN1CCC[C@@H]1Cn1nc(Cc2ccc(Cl)cc2)c2ccccc2c1=O | 0.158 | 8.30 | 7.50 | 3.3 | 8.00 | 8.80 | 
8 | COCCNC(=O)CCCN1CCC[C@@H]1Cn1nc(Cc2ccc(Cl)cc2)c2ccccc2c1=O | 0.501 | 9.10 | 8.00 | 2.5 | 8.20 | 7.40 | 
9 | COCCCC(=O)NCCN1CCC[C@@H]1Cn1nc(Cc2ccc(Cl)cc2)c2ccccc2c1=O |  |  |  |  |  |  | inhibition [25]: > 50%; inhibition [26]: > 50%; inhibition [27]: > 50%; Activity [28]: Active; inhibition [29]: > 50%; inhibition [30]: > 50%

Now from value to compound, other results behind:

Row | Kb [1] [nM] | pKi [2] | pKi [3] | logD [5] | pKi [6] | SMILES | pIC50 [4] | other results
10 | 0.316 | 8.40 | 7.10 | 3.9 | 7.10 | O=C(NCCN1CCC[C@@H]1Cn1nc(Cc2ccc(Cl)cc2)c2ccccc2c1=O)C1CCCC1 | 7.30 | 
11 | 0.251 | 9.20 | 7.80 | 3.4 | 7.80 | CCC(=O)NCCN1CCC[C@@H]1Cn1nc(Cc2ccc(Cl)cc2)c2ccccc2c1=O | 6.70 | 
12 |  |  |  | 2.3 |  | CN1CCCC(n2nc(Cc3ccc(Cl)cc3)c3ccccc3c2=O)CC1 (stereo unspecified) [AZELASTINE] |  | bioavailability [18]: 40%
13 | 0.132 | 8.40 | 7.20 | 3.2 | 8.40 | CC(C)C(=O)NCCN1CCC[C@@H]1Cn1nc(Cc2ccc(Cl)cc2)c2ccccc2c1=O | 6.40 | 
14 | 0.794 | 8.00 |  | 3.3 | 6.70 | O=C(NCCN1CCC[C@@H]1Cn1nc(Cc2ccc(Cl)cc2)c2ccccc2c1=O)C1CCOCC1 | 6.10 | 
